Reference: ChEMBL document CHEMBL4622949, “A chalcone derivative binds a putative allosteric site of YopH: Inhibition of a virulence factor of Yersinia” (Bioorg Med Chem Lett, 2020)
The source made the active and inactive calls. No cut-off for these calls is given here.

How the values were obtained:
[1] = molecular target: T1, Tyrosine-protein phosphatase non-receptor type 22 (Homo sapiens, UniProt Q9Y2R2); test: Inhibition of LYP (unknown origin) at 25 uM using pNPP as substrate relative to control
T1 sequence (Q9Y2R2 whole entry): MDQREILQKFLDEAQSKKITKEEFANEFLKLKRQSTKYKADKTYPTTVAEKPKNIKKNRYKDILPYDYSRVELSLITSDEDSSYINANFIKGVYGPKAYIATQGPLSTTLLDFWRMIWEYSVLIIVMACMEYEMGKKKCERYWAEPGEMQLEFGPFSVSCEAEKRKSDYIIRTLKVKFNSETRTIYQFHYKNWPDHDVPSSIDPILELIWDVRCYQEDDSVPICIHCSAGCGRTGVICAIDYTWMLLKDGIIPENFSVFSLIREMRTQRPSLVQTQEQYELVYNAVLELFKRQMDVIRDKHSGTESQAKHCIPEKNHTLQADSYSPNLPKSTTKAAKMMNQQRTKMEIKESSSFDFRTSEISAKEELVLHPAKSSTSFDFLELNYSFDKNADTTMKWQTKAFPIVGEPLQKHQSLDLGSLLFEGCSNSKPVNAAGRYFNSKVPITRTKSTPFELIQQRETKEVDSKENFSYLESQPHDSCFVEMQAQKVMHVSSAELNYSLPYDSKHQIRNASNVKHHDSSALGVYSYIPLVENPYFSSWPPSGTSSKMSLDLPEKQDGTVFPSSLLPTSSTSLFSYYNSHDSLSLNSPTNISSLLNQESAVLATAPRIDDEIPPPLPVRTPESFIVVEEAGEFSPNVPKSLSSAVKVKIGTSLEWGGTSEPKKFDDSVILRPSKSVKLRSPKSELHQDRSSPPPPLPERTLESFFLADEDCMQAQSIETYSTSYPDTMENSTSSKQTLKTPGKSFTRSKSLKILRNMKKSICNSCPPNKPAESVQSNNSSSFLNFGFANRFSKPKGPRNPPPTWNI

[2] = molecular target: T2, Tyrosine-protein phosphatase YopH (Yersinia enterocolitica, UniProt P15273); test: Non-competitive mixed inhibition of Yersinia enterocolitica YopH assessed as inhibition constant for enzyme-substrate complex
T2 sequence (P15273 whole entry): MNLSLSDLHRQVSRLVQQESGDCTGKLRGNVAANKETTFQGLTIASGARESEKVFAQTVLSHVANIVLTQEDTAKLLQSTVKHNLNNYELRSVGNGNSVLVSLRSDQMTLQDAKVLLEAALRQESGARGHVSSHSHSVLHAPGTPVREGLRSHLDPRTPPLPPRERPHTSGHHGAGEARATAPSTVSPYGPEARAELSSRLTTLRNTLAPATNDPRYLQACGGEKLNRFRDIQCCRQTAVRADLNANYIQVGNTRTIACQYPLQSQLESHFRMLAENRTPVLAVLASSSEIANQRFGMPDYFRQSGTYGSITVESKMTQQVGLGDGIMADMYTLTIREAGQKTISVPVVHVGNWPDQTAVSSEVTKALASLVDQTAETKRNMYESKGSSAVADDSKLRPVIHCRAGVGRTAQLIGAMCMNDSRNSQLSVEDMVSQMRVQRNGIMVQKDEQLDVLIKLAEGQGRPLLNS
Summary of the method: (§1)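 Kinetic parameters were derived from Michaelis–Menten plots of YopH activity with and without inhibitor. Ki and α were obtained from a non-competitive mixed-inhibition analysis. Results are means ± SD of three independent experiments.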

[3] = molecular target: T2, Tyrosine-protein phosphatase YopH; test: Inhibition of recombinant Yersinia enterocolitica YopH assessed as reduction in conversion of pNPP to nitrophenol and inorganic phosphate using pNPP as substrate by microplate reader assay
Summary of the method: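 Recombinant YopH phosphatase activity was measured in vitro. Values are the average of individual means ± SD from three independent experiments.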

[4] = molecular target: Tyrosine-protein phosphatase YopH (Yersinia enterocolitica) (UniProt P15273); test: Irreversible inhibition of Yersinia enterocolitica YopH assessed as enzyme recovery activity by dilution assay relative to control; parameters: scale not given: the % may be the effect or the level left
Tyrosine-protein phosphatase YopH (Yersinia enterocolitica), sequence (P15273 whole entry): as above
Summary of the method: (§2)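 Reversibility tested by preincubation and dilution: enzyme preincubated with inhibitor, then diluted, and recovered phosphatase activity expressed as a percentage of control.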

[5] = molecular target: T2, Tyrosine-protein phosphatase YopH; test: Non-competitive mixed inhibition of Yersinia enterocolitica YopH assessed as inhibition constant; summary of the method: as §1
[6] = molecular target: T3, Low molecular weight protein-tyrosine phosphatase A (Mycobacterium tuberculosis) (UniProt P9WIA1); test: Reversible inhibition of Mycobacterium tuberculosis PtpA assessed as enzyme recovery activity by dilution assay relative to control; parameters: scale not given: the % may be the effect or the level left; summary of the method: as §2
T3 sequence (whole entry): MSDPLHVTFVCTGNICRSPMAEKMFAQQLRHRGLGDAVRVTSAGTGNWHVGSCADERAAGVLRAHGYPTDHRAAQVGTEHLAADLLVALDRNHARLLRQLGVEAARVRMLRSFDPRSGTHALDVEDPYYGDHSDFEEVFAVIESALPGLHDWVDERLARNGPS

[7] = molecular target: T2, Tyrosine-protein phosphatase YopH; test: Inhibition of Yersinia enterocolitica YopH
Summary of the method: (§3)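 Inhibition of the PTP panel, run in three independent experiments. Values are the average of the individual means ± SD.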

[8] = molecular target: T2, Tyrosine-protein phosphatase YopH; test: Non-competitive inhibition of Yersinia enterocolitica YopH assessed as inhibition constant using varying level of pNPP as substrate by Lineweaver-Burk plot analysis
[9] = molecular target: T4, Low molecular weight protein-tyrosine phosphatase A (Mycobacterium tuberculosis, UniProt P9WIA1); test: Non-competitive inhibition of Mycobacterium tuberculosis PtpA assessed as inhibition constant using varying level of pNPP as substrate by Lineweaver-Burk plot analysis
T4 sequence (P9WIA1 whole entry): T3 sequence (whole entry)

[10] = molecular target: T5, Phosphotyrosine protein phosphatase (Mycobacterium tuberculosis) (UniProt A0A045ISB3); test: Reversible inhibition of Mycobacterium tuberculosis PtpB assessed as enzyme recovery activity by dilution assay relative to control; parameters: scale not given: the % may be the effect or the level left; summary of the method: as §2
T5 sequence (whole entry): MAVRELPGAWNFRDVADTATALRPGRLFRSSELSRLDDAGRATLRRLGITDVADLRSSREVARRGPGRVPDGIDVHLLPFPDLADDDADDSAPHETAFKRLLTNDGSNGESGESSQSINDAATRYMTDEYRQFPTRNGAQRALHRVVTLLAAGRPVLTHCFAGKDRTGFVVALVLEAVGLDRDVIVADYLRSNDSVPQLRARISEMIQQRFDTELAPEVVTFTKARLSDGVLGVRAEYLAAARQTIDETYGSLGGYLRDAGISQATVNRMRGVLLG

[11] = Selectivity index, ratio of IC50 for human PTP1B to IC50 for LYP (unknown origin) using pNPP as substrate
[12] = molecular target: Tyrosine-protein phosphatase YopH (Yersinia enterocolitica) (UniProt P15273); test: Binding affinity of Yersinia enterocolitica YopH assessed as protein stabilization by measuring change in melting temperature by thermal denaturation assay
Summary of the method: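 YopH thermal denaturation profile recorded with and without ligand at 50 µM; melting temperature (Tm) compared between the two.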

[13] = molecular target: T6, Tyrosine-protein phosphatase non-receptor type 1 (Homo sapiens, UniProt P18031); test: Inhibition of human PTP1B; summary of the method: as §3
T6 sequence (P18031 whole entry): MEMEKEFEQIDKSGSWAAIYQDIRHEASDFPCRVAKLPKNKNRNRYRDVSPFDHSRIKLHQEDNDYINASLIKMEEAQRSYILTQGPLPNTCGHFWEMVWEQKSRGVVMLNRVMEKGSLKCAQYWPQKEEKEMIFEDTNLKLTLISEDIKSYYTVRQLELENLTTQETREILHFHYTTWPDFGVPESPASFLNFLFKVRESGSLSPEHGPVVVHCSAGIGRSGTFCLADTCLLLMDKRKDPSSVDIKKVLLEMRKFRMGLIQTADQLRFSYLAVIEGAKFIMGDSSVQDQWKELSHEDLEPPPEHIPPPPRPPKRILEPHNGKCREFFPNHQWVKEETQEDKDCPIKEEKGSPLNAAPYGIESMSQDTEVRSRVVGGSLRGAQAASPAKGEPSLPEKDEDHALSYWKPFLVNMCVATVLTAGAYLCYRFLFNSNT

[14] = molecular target: T1, Tyrosine-protein phosphatase non-receptor type 22; test: Competitive inhibition of LYP (unknown origin) assessed as inhibition constant using varying level of pNPP as substrate by Lineweaver-Burk plot analysis
[15] = molecular target: T6, Tyrosine-protein phosphatase non-receptor type 1; test: Reversible inhibition of human PTP1B assessed as enzyme recovery activity by dilution assay relative to control; parameters: scale not given: the % may be the effect or the level left; summary of the method: as §2
[16] = Selectivity index, ratio of IC50 for PTP-PEST (unknown origin) to IC50 for LYP (unknown origin) using pNPP as substrate; conditions: human
[17] = molecular target: T7, Tyrosine-protein phosphatase non-receptor type 12 (Homo sapiens, UniProt Q05209); test: Competitive inhibition of PTP-PEST (unknown origin) assessed as inhibition constant using varying level of pNPP as substrate by Lineweaver-Burk plot analysis
T7 sequence (Q05209 whole entry): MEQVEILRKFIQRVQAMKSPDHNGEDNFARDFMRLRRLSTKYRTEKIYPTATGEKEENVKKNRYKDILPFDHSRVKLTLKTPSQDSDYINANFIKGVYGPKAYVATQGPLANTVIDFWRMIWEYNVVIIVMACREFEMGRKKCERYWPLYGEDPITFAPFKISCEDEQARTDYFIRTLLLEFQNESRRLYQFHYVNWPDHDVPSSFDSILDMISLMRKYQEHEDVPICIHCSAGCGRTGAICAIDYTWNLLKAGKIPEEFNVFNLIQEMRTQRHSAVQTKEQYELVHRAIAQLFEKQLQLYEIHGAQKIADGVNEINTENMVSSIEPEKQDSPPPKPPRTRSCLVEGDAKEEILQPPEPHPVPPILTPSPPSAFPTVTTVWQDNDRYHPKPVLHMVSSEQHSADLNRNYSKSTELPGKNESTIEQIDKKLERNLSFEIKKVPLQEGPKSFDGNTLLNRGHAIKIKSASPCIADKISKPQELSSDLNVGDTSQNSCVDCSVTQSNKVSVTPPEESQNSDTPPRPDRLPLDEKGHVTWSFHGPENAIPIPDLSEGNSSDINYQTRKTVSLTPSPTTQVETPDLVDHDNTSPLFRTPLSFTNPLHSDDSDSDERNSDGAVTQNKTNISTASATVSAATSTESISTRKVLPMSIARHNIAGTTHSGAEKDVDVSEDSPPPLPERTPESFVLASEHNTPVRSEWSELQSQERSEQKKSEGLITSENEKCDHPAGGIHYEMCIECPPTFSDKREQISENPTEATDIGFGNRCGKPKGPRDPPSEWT

[18] = molecular target: T1, Tyrosine-protein phosphatase non-receptor type 22; test: Inhibition of LYP (unknown origin) using pNPP as substrate
[19] = molecular target: T7, Tyrosine-protein phosphatase non-receptor type 12; test: Inhibition of PTP-PEST (unknown origin); summary of the method: as §3
[20] = molecular target: T1, Tyrosine-protein phosphatase non-receptor type 22; test: Reversible inhibition of LYP (unknown origin) assessed as enzyme recovery activity by dilution assay relative to control; parameters: scale not given: the % may be the effect or the level left; summary of the method: as §2
[21] = molecular target: T8, Phosphotyrosine protein phosphatase (Mycobacterium tuberculosis, UniProt A0A045ISB3); test: Inhibition of Mycobacterium tuberculosis PtpB; summary of the method: as §3
T8 sequence (A0A045ISB3 whole entry): T5 sequence (whole entry)

[22] = molecular target: Tyrosine-protein phosphatase YopH (Yersinia enterocolitica) (UniProt P15273); test: Binding affinity of Yersinia enterocolitica YopH assessed as structural changes in protein by measuring emission spectra by fluorescence assay
Summary of the method: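 Intrinsic fluorescence emission spectrum of YopH (λmax 328 nm) recorded in the presence of ligand; quenching and any shift in λmax monitored as the read-out for structural change.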

[23] = Selectivity index, ratio of IC50 for Yersinia enterocolitica YopH to IC50 for LYP (unknown origin) using pNPP as substrate
[24] = molecular target: T4, Low molecular weight protein-tyrosine phosphatase A; test: Inhibition of Mycobacterium tuberculosis PtpA; summary of the method: as §3
Yersinia enterocolitica = test: Antibacterial activity against Yersinia enterocolitica assessed as inhibition of bacterial growth at 8 to 250 uM after 48 hrs relative to control; format: functional
[25] = molecular target: T6, Tyrosine-protein phosphatase non-receptor type 1; test: Non-competitive inhibition of human PTP1B assessed as inhibition constant using varying level of pNPP as substrate by Lineweaver-Burk plot analysis
[26] = molecular target: T7, Tyrosine-protein phosphatase non-receptor type 12; test: Reversible inhibition of PTP-PEST (unknown origin) assessed as enzyme recovery activity by dilution assay relative to control; parameters: scale not given: the % may be the effect or the level left; summary of the method: as §2
[27] = molecular target: T8, Phosphotyrosine protein phosphatase; test: Competitive inhibition of Mycobacterium tuberculosis PtpB assessed as inhibition constant using varying level of pNPP as substrate by Lineweaver-Burk plot analysis
[28] = Selectivity index, ratio of IC50 for Mycobacterium tuberculosis PtpB to IC50 for LYP (unknown origin) using pNPP as substrate
[29] = molecular target: Tyrosine-protein phosphatase YopH (Yersinia enterocolitica) (UniProt P15273); test: Potency index, ratio of chicoric-acid IC50 to test compound IC50 for inhibition of Yersinia enterocolitica YopH
[30] = Selectivity index, ratio of IC50 for Mycobacterium tuberculosis PtpA to IC50 for LYP (unknown origin) using pNPP as substrate

COc1ccc(C(=O)/C=C/c2ccc(C(=O)O)cc2)cc1OC
inhibition at 25 µM [1]: 4.2%

COc1ccccc1C(=O)/C=C/c1ccc(C(=O)O)cc1
inhibition at 25 µM [1]: 13%

Cc1ccc(C(=O)/C=C/c2ccc(C(=O)O)cc2)cc1
inhibition at 25 µM [1]: 9.5%

COc1ccc(OC)c(C(=O)/C=C/c2ccc(C(=O)O)cc2)c1
inhibition at 25 µM [1]: 15.8%

O=C(O)c1ccc(/C=C/C(=O)c2ccccc2O)cc1
inhibition at 25 µM [1]: 11.7%

O=C(O)c1ccc(/C=C/C(=O)c2ccc(Br)cc2)cc1
inhibition at 25 µM [1]: 15.7%

O=C(O)c1ccc(/C=C/C(=O)c2cccc(O)c2)cc1
inhibition at 25 µM [1]: 7.9%

O=C(/C=C/c1ccc(O)c(O)c1)O[C@@H](C(=O)O)[C@@H](OC(=O)/C=C/c1ccc(O)c(O)c1)C(=O)O [CICHORIC ACID]
Ki [2]: 12500 nM | IC50 [3]: 379000 nM | Activity [4]: 0.6% | Ki [5]: 68300 nM

O=C(O)c1ccc(/C=C/C(=O)c2cccc([N+](=O)[O-])c2)cc1
Activity [6]: 76% | IC50 [7]: 2600 nM | Ki [8]: 1000 nM | Ki [9]: 800 nM | Activity [10]: 81% | Ratio IC50 [11]: 0.28 | ΔTm [12]: 1.5 °C | IC50 [13]: 3200 nM | Ki [14]: 1900 nM | Activity [15]: 45% | Ratio IC50 [16]: 0.94 | Ki [17]: 1000 nM | IC50 [18]: 11500 nM | IC50 [19]: 10900 nM | Activity [20]: 76% | IC50 [21]: 2300 nM | Activity [22]: inactive | Ratio IC50 [23]: 0.22 | IC50 [24]: 3000 nM | inhibition (INH) (Yersinia enterocolitica): 20% | Ki [25]: 1400 nM | Activity [4]: 10% | Activity [26]: 71% | Ki [27]: 400 nM | Ratio IC50 [28]: 0.19 | Ratio IC50 [29]: 145 | inhibition at 25 µM [1]: 57.9% | Ratio IC50 [30]: 0.26

COc1ccc(C(=O)/C=C/c2ccc(C(=O)O)cc2)cc1
inhibition at 25 µM [1]: 8.4%
